Reference: PMC10716778 (The Journal of Biological Chemistry, 2023)
≈ marks a conversion by molar mass, not a printed value.

Experiments:
[1] = system: Escherichia coli Top10 vector control (no β-lactamase); experiment: MIC by broth dilution, E. coli vector control; assay type: cell-based
[2] = system: Escherichia coli expressing KPC-2; experiment: MIC by broth dilution, E. coli expressing KPC-2; assay type: cell-based
[3] = system: Escherichia coli expressing KPC-44; experiment: MIC by broth dilution, E. coli expressing KPC-44; assay type: cell-based; conditions: for fold lower MIC than WT KPC-2: E. coli expressing KPC-44 vs KPC-2; for MIC: Escherichia coli
KPC-44 [4] = molecular target: T1, KPC-44 (Klebsiella pneumoniae, UniProt Q9F663, DUP260-274); assay type: biochemical; conditions: for kcat / Km: substrate hydrolysis by KPC-44, 30 °C; for kcat: 50 mM sodium phosphate pH 7; for Km: pH 7; for fold lower kcat than KPC-2 / fold lower kcat/KM than KPC-2: KPC-44 vs KPC-2
KPC-2 [5] = molecular target: T2, KPC-2 (Klebsiella pneumoniae, UniProt Q9F663); experiment: Decarbamylation/deborylation rate; assay type: biochemical; conditions: jump dilution, 30 °C
How it was run: (§1)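 It was then diluted 100-fold into the same buffer and added to 200 μM nitrocefin at 1:10. Recovery of activity was followed continuously at A482, 30 °C. Vaborbactam deborylation was run the same way.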

KPC-44 [6] = molecular target: T1, KPC-44; experiment: Decarbamylation/deborylation rate; assay type: biochemical; conditions: for k-2: KPC-44, jump dilution, 30 °C
How it was run: as §1

KPC-44 [7] = molecular target: T1, KPC-44; experiment: Inhibition of nitrocefin hydrolysis; assay type: biochemical
KPC-2 [8] = molecular target: T2, KPC-2; experiment: Steady-state kinetics of β-lactam hydrolysis by KPC-2; conditions: substrate hydrolysis by KPC-2; 30 °C, 50 mM sodium phosphate pH 7
KPC-2 [9] = molecular target: T2, KPC-2; experiment: Inhibition of nitrocefin hydrolysis; assay type: biochemical
[10] = system: CC(C)(O/N=C(\C(=O)N[C@@H]1C(=O)N2C(C(=O)[O-])=C(C[n+]3ccccc3)CS[C@H]12)c1csc(N)n1)C(=O)O; experiment: purified protein, by the assay type; conditions: other: substrate hydrolysis by KPC-2, 30 °C, pH 7
[11] = system: C[C@@H](O)[C@H]1C(=O)N2C(C(=O)O)=C(SCCN=CN)C[C@H]12; experiment: purified protein, by the assay type; conditions: other: substrate hydrolysis by KPC-2, 30 °C, pH 7
[12] = system: C[C@@H](O)[C@H]1C(=O)N2C(C(=O)O)=C(S[C@@H]3CN[C@H](C(=O)N(C)C)C3)[C@H](C)[C@H]12; experiment: purified protein, by the assay type; conditions: other: substrate hydrolysis by KPC-2, 30 °C, pH 7

Compound: CC1(C)S[C@@H]2[C@H](NC(=O)[C@H](N)c3ccccc3)C(=O)N2[C@H]1C(=O)O [Ampicillin]
- MIC [1]: 4 µg/mL (≈ 11.4 µM)
- MIC [2]: 128 µg/mL (≈ 366 µM)
- fold lower MIC than WT KPC-2 [3]: 2 fold
- MIC [3]: 64 µg/mL (≈ 183 µM)
- kcat (KPC-44 [4]): 126 ± 5 s⁻¹
- Km (KPC-44 [4]): 232 ± 22 µM

Compound: NC(=O)[C@@H]1CC[C@@H]2CN1C(=O)N2OS(=O)(=O)O [Avibactam]
- k-2 (KPC-2 [5]): (9.6 ± 0.020) × 10^−5 s^−1
- k-2 (KPC-44 [6]): (7.1 ± 0.32) × 10^−5 s^−1

Compound: CC(C)(O/N=C(\C(=O)N[C@@H]1C(=O)N2C(C(=O)[O-])=C(C[n+]3ccccc3)CS[C@H]12)c1csc(N)n1)C(=O)O [Ceftazidime]
- MIC [1]: 0.5 µg/mL (≈ 0.915 µM)
- MIC [2]: 2 µg/mL (≈ 3.66 µM)
- MIC [3]: 8 µg/mL (≈ 14.6 µM)

Compound: O=C(O)[C@H]1/C(=C/CO)O[C@@H]2CC(=O)N21 [Clavulanate]
- IC50 (KPC-44 [7]): 4800 ± 170 nM

Compound: C[C@@H](O)[C@H]1C(=O)N2C(C(=O)O)=C(SCCN=CN)C[C@H]12 [Imipenem]
- MIC [1]: 0.25 µg/mL (≈ 0.835 µM)
- MIC [2]: 1.5 µg/mL (≈ 5.01 µM)
- fold lower MIC than WT KPC-2 [3]: 2 fold
- fold higher MIC than negative control ([3]; E. coli expressing KPC-44 vs no β-lactamase control): 3 fold
- MIC [3]: 0.75 µg/mL (≈ 2.51 µM)
- fold lower kcat than KPC-2 (KPC-44 [4]): 8 fold
- fold lower kcat/KM than KPC-2 (KPC-44 [4]): 4 fold
- kcat (KPC-44 [4]): 6.4 ± 0.33 s⁻¹
- Km (KPC-44 [4]): 57 ± 7.1 µM

Compound: C[C@@H](O)[C@H]1C(=O)N2C(C(=O)O)=C(S[C@@H]3CN[C@H](C(=O)N(C)C)C3)[C@H](C)[C@H]12 [Meropenem]
- MIC [1]: 0.25 µg/mL (≈ 0.652 µM)
- MIC [2]: 0.375 µg/mL (≈ 0.978 µM)
- MIC [3]: 0.25 µg/mL (≈ 0.652 µM)
- fold lower kcat than KPC-2 (KPC-44 [4]): 7 fold
- fold lower kcat/KM than KPC-2 (KPC-44 [4]): 3 fold
- kcat (KPC-44 [4]): 0.46 ± 0.022 s⁻¹
- Km (KPC-44 [4]): 7.3 ± 1.4 µM

Compound: O=C(Cc1cccs1)N[C@@H]1C(=O)N2C(C(=O)O)=C(/C=C/c3ccc([N+](=O)[O-])cc3[N+](=O)[O-])CS[C@H]12 [Nitrocefin]
- kcat (KPC-44 [4]): 20 ± 0.67 s⁻¹
- Km (KPC-44 [4]): 16 ± 1.4 µM
- kcat (KPC-2 [8]): 130 ± 2.2 s⁻¹

Compound: O=C(O)C[C@@H]1CC[C@H](NC(=O)Cc2cccs2)B(O)O1 [Vaborbactam]
- IC50 (KPC-2 [9]): 130 ± 5.4 nM
- IC50 (KPC-44 [7]): 220 ± 0.92 nM
- fold difference in IC50 (less potent versus KPC-44 compared to KPC-2) (KPC-44 [7]; KPC-44 vs KPC-2): less than 2 fold
- k-2 (KPC-2 [5]): (1.2 ± 0.014) × 10^−5 s^−1
- k-2 (KPC-44 [6]): (2.9 ± 0.047) × 10^−5 s^−1
- fold higher k-2 than KPC-2 (KPC-44 [6]; KPC-44 vs KPC-2): 3 fold

Compound: KPC-2 (Klebsiella pneumoniae)
- kcat [10]: > 0.8 s⁻¹
- kcat/Km [10]: 1100 ± 66 M⁻¹ s⁻¹
- Km [11]: 130 ± 33 µM
- kcat [11]: 50 ± 4.5 s⁻¹
- kcat/Km [11]: 380000 ± 100000 M⁻¹ s⁻¹
- Km [12]: 19 ± 2.9 µM
- kcat [12]: 3.3 ± 0.18 s⁻¹
- kcat/Km [12]: 170000 ± 28000 M⁻¹ s⁻¹
